Test results as given in ChEMBL document CHEMBL3421570, “Combinatorial Libraries As a Tool for the Discovery of Novel, Broad-Spectrum Antibacterial Agents Targeting the ESKAPE Pathogens” (J Med Chem, 2015).
The source made the active and inactive calls. The calls are words filed in the database; no cut-off is given here.

Columns and labels:
Pseudomonas aeruginosa = assay: Antimicrobial activity against Pseudomonas aeruginosa assessed as inhibition of microbial growth at 100 uM after 24 hrs; format: functional, organism-based
Outline: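 Broth microdilution single-concentration read: overnight cultures diluted 1:1000, compound in DMF (≤2.0%) added, 37°C for 24 h, growth inhibition scored visually by lack of turbidity; triplicate. Gram-positives grown in TSB, Gram-negatives in LB.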

Acinetobacter baumannii = assay: Ratio of MIC for Acinetobacter baumannii measured after 8 cycle passage to MIC for wild type Acinetobacter baumannii; format: functional
Enterobacter cloacae = assay: Ratio of MIC for Enterobacter cloacae measured after 8 cycle passage to MIC for wild type Enterobacter cloacae; format: functional
Klebsiella pneumoniae = assay: Ratio of MIC for Klebsiella pneumoniae measured after 8 cycle passage to MIC for wild type Klebsiella pneumoniae; format: functional
Staphylococcus aureus = assay: Ratio of MIC for Staphylococcus aureus measured after 8 cycle passage to MIC for wild type Staphylococcus aureus; format: functional

Row | Compound | growth inhibition (GI) (Pseudomonas aeruginosa) | Ratio (Acinetobacter baumannii) | Ratio (Enterobacter cloacae) | Ratio (Klebsiella pneumoniae) | Ratio (Staphylococcus aureus)
1 | COC(=O)[C@H]1[C@H]2C[C@@H]3c4[nH]c5cc(OC)ccc5c4CCN3C[C@H]2C[C@@H](OC(=O)c2cc(OC)c(OC)c(OC)c2)[C@@H]1OC | inactive | – | – | – | –
2 | CN[C@H](CC(C)C)C(=O)N[C@H]1C(=O)N[C@@H](CC(N)=O)C(=O)N[C@H]2C(=O)N[C@H]3C(=O)N[C@H](C(=O)N[C@H](C(=O)O)c4cc(O)cc(O)c4-c4cc3ccc4O)[C@H](O)c3ccc(c(Cl)c3)Oc3cc2cc(c3O[C@@H]2O[C@H](CO)[C@@H](O)[C@H](O)[C@H]2O[C@H]2C[C@](C)(N)[C@H](O)[C@H](C)O2)Oc2ccc(cc2Cl)[C@H]1O [VANCOMYCIN] | – | <=128 | <=128 | <=128 | 128
